# Source: PubChem (several laboratories)
# In the library only some 4.8% were active in any assay of this set; here they are far more common.
# ALR H2O2 inh: inhibitors of human ALR sulfhydryl oxidase, primary screen, biochemical, H2O2 detection, HRP-luminol luminescence, single point. FAD-linked sulfhydryl oxidase ALR (Homo sapiens), P55789. purified ALR, DTT oxidation. inhibition, % (test concentration not listed). actives 3.8% (n = 290,000). AID 485317, 2010;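 active = mean replicate inhibition above about 79%, with every replicate also reaching it, limit read from the data; inconclusive = only one of the two criteria met; inactive = mean below limit and not every replicate reaching it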
# Calb FLC: C. albicans growth inhibition with fluconazole, primary screen, CaCi-2 strain, Alamar Blue fluorescence; C. albicans CaCi-2 (fluconazole-resistant clinical isolate) + fluconazole, 48 h; actives 0.57% (n = 300,000); AID 1979, 2009; growth inhibition, % (concentration not given with the values);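 active = growth inhibition above about 58% in most replicates, limit read from the data, passing the limit was not always enough; inconclusive = exactly half the replicates above a set limit; inactive = most replicates below a set limit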;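 also: all wells also contain fluconazole at 8 µg/ml as a sub-toxic cotreatment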
# NALP3 yeast inh: NALP3 inflammasome inhibitors in reconstituted yeast, primary screen, luminescence, uHTS. Yeast reconstituted NLRP3/ASC/caspase-1, beta-gal luminescence, 24 h. inhibition, % at 10 µM. actives 0.39% (n = 330,000);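 active = inhibition of 50% or more; inactive = inhibition below 50%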
# NALP1 yeast inh: NALP1 inflammasome inhibitors in reconstituted yeast, colorimetric, S. cerevisiae, triplicate retest; S. cerevisiae NALP1/ASC/caspase-1 growth, X-gal OD620, 72 h; inhibition, % at 10 µM; actives 0.61% (n = 280,000); AID 2071, 2009; in the data active = inhibition mostly above about 24%, no sharp cut-off; inactive = mostly below about 32%
# ATG4B inh: ATG4B protease inhibitors, primary screen, biochemical, fluorescence, uHTS; Cysteine protease ATG4B (Homo sapiens), Q9Y4P1; ATG4B cleavage of LC3-PLA2, NBD-HPC fluorescence, 1 h; inhibition, % at 8.33 µM; actives 0.51% (n = 340,000); AID 504462, 2011; in the data active = inhibition above about 40%
# Target sequence (Q9Y4P1 whole entry, looked up): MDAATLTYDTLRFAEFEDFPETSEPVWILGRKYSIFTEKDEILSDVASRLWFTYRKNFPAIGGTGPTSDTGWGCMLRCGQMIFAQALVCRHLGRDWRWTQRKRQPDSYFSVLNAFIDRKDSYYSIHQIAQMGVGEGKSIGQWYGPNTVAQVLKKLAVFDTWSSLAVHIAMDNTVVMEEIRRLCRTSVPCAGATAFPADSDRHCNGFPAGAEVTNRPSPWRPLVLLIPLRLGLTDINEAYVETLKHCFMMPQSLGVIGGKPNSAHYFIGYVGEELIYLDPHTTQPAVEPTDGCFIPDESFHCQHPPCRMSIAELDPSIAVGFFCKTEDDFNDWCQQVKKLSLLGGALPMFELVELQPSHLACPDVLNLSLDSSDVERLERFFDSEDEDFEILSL
# UCH37 inh: inhibitors of human UCH37 deubiquitinase, primary screen, biochemical, Ub-AMC cleavage, fluorescence; Ubiquitin carboxyl-terminal hydrolase isozyme L5 (Homo sapiens), Q9Y5K5; purified proteasome/UCH37; inhibition, % (test concentration not listed); actives 0.33% (n = 330,000);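 active = mean inhibition over replicate wells above about 20%, limit read from the data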
#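 Material: Human UCH37 enzyme supplied as purified proteasome complex | Schedule: 30 min compound-proteasome preincubation then 25 min substrate reaction, room temperature | Detection: AMC fluorescence from Ub-AMC cleavage, excitation 355 nm, emission 460 nm | Benchmarks: Wells without proteasome as full block, compound-free enzyme plus substrate as uninhibited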
# Hits are given with their value; – = inactive; ? = inconclusive; · = no result given.
SMILES,ALR H2O2 inh,Calb FLC,NALP3 yeast inh,NALP1 yeast inh,ATG4B inh,UCH37 inh
Cc1ccc(-c2nn(-c3ccccc3)cc2C=C2C(=O)CC(C)(C)CC2=O)cc1,–,–,–,–,–,–
Cc1ccc(Nc2c(-c3ccccc3O)nc3cnccn23)cc1,99,–,–,–,–,–
COC(=O)CCc1nc2ccccc2[nH]c1=O,–,–,–,–,–,–
COc1cc(/C=C(/C#N)c2ccc(F)cc2)ccc1OCc1ccc(C(=O)O)o1,97,–,–,–,–,–
COc1cccc(NC(=O)CSc2nc3ccccc3c(=O)n2CCCC(=O)N2CCCC2)c1,–,–,–,–,–,·
Cc1ccc(-c2cc(C(=O)Nc3c(C)n(C)n(-c4ccccc4)c3=O)[nH]n2)c(O)c1C,97,–,–,–,–,–
Cc1nnc(N2CCC(C(=O)N3CCCCC3)CC2)c2nn(-c3ccc(Cl)cc3)c(C)c12,–,–,–,–,52.8,–
CC(Oc1ccc(C(C)(C)C)cc1)c1ccnc2nc(N=CN(C)C)nn12 (configuration not stated),·,·,·,·,·,–
Cc1ccc(C)c(N2CCN(C(=O)Cn3c(=O)oc4cc(S(=O)(=O)N5CCCC5)ccc43)CC2)c1,·,–,–,–,–,–
COc1ccc(C(=O)CSc2nnc(-c3ccco3)n2CC2CCCO2)cc1 (configuration not stated),–,–,–,–,–,–
Oc1c(Br)cc(Br)cc1CNc1ccc(F)cc1,98,–,–,–,–,–
Cc1[nH]c2ccccc2c1SCc1ccccc1,99,–,–,–,–,·
CC(=NNc1nc(C(=O)O)cs1)c1ccccc1,·,·,·,·,·,–
Cc1ccc(N(C(=O)c2snc(C(N)=O)c2N)C(CC(C)C)C(=O)NC2CCCC2)cc1 (configuration not stated),–,–,–,–,–,–
COC(=O)NN=C(c1ccccc1)C1CCCCC1,·,·,·,·,·,–
Cc1ccccc1C=NN1CCN(c2ccccc2)CC1,·,·,·,·,·,–
O=c1[nH]c2ccc(NC(=S)Nc3ccccc3Cl)cc2[nH]1,?,–,–,–,–,–
CCN(CC)CCn1c2ccccc2c2nc3ccccc3nc21,–,–,–,–,–,–
Cc1oc(-c2ccccc2)nc1CS(=O)CC(=O)NC1CCCC1 (configuration not stated),99,–,–,–,–,–
O=C(NN=Cc1cccc(OC(=O)c2ccc3c(c2)OCO3)c1)c1cncc(Br)c1,·,·,·,·,·,–
COc1ccc(C(=O)O)cc1S(=O)(=O)Nc1ccc(C)cc1,·,–,–,–,–,–
CC(=O)Nc1ccc(SCC(=O)N(C)CC(=O)Nc2ccccc2Cl)cc1,97.9,·,–,·,–,–
O=c1c(=Cc2ccc(O)c([N+](=O)[O-])c2)sc2nc3ccccc3n12,·,·,·,·,·,–
CN(C)c1ccc(C=NS(=O)(=O)c2ccccc2)cc1,·,·,·,·,·,–
C1CCC(C(CC2CCCCN2)C2CCCCC2)CC1 (configuration not stated),·,·,–,71.3,–,–
SMILES,ALR H2O2 inh,Calb FLC,NALP3 yeast inh,NALP1 yeast inh,ATG4B inh,UCH37 inh
CNC(=S)NNC(=O)c1cn(C)nc1C,–,–,–,–,–,–
C=CCN=c1scc(-c2ccco2)n1/N=C/c1ccc(O)c(O)c1O,99.4,–,–,–,–,·
CCN(CC)S(=O)(=O)c1cccc(NC(=O)CC2CCCC2)c1,·,–,–,–,–,–
O=c1nccc(NN=Cc2ccccc2)[nH]1,·,·,·,·,·,–
CCCc1sc(N)nc1-c1ccc(C)cc1,78,–,–,–,–,–
CCCN(Cc1ccc(N(CC)CC)cc1)CC1CC1,98.4,–,–,–,–,–
O=C(CSc1nc2ccccc2c(=O)n1-c1ccc(F)c(Cl)c1)Nc1cccc(S(=O)(=O)N2CCOCC2)c1,98,–,–,–,–,–
COC(=O)/C(=N/Nc1ccccc1)N1CCCc2ccccc21,·,–,–,–,–,·
Cc1ccc(-n2nc(C)c3c(C)c(CCC(=O)NC(C)c4ccccc4)c(C)nc32)cc1 (configuration not stated),–,–,–,39,–,–
COc1ccccc1CNc1cc(CSc2ccc(Cl)cc2)nc(C)n1,–,–,–,–,–,–
COC(=O)CC=N/N=C1/NC(=O)/C(=C/C(=O)O)S1,·,·,·,·,·,–
OC(CNCCC(c1ccccc1)c1ccccc1)COc1ccccc1 (configuration not stated),–,–,–,33.4,–,–
Cc1ccc(/C=c2\sc3nc(-c4cccnc4)nn3c2=O)cc1,91,–,·,–,–,·
CC(=O)Nc1ccc(SCc2ncc(-c3ccccc3)o2)cc1,98.6,–,–,–,–,–
